# T cruzi repl: T. cruzi replication inhibition. T. cruzi beta-gal in NIH3T3, luminescence, 90 h. inhibition, % (test concentration not listed). 1.4% of 300,000 active;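 active = mean inhibition across valid replicates above about 55%, limit read from the data; inconclusive = mean below that limit but half or more replicates reach it; inactive = mean below it, under half of replicates reach it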;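 note: signal also drops with host cell toxicity which is not excluded here; 0% = plate median of DMSO wells and 100% = zero luminescence signal; higher percent means less beta-gal luminescence so fewer parasites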
#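 Read-out: Parasite load inhibition, % | Test system: Mouse NIH/3T3 fibroblasts infected with β-gal-expressing T. cruzi Tulahuen C4 | Amount: 5,000 cells/well | Medium: DMEM, 2% fetal bovine serum | Signal: GalScreen β-gal luminescence, detergent lysis, 60 min | Timing: 3 h attach, ≥90 h co-culture | Also added: Tulahuen C4 trypomastigotes, 5000/well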
# GRIN3A LBD mod: modulators (binders) of human NR3A ligand-binding domain; NR3A LBD differential scanning fluorimetry, Tm shift; 0% = protein alone, 100% = glycine-bound protein; AID 1259313; 2.5% of 340,000 active; Tm shift relative to glycine control, % at 25 µM;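 active = melting temperature shift of at least 10% of the positive control shift, at one fixed dose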
# PREPL inh: inhibits the human prolyl oligopeptidase-like enzyme | recombinant PREPL, fluorescence polarization activity-based probe | 0.68% of 320,000 active | inhibition, % at 5.96 µM; in the data active = inhibition above about 43%;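 note: 0% = enzyme with DMSO and 100% = wells lacking enzyme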
# Target sequence (Q4J6C6 whole entry, looked up): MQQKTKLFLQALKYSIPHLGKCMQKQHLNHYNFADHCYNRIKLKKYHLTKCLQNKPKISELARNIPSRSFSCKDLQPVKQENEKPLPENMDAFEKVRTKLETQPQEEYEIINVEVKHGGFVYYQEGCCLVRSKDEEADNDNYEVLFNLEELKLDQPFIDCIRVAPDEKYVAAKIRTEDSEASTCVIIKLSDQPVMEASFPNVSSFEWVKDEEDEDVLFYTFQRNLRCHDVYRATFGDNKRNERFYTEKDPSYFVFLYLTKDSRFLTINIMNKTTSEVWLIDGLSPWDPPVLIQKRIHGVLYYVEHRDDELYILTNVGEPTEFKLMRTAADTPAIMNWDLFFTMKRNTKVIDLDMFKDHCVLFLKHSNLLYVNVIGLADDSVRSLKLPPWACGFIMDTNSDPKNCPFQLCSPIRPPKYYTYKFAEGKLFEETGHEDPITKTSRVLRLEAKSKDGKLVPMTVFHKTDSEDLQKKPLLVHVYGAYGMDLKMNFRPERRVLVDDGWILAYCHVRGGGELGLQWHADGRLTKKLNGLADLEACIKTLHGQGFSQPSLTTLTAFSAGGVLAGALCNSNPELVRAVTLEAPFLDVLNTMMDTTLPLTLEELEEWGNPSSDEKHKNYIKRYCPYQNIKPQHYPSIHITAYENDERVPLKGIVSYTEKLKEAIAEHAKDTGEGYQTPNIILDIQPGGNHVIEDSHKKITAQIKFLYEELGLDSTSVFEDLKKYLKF
# Beta apoptosis: beta cell apoptosis inhibition | 0.8% of 300,000 active | protection from apoptosis, % (no concentration beside the values) | INS-1E cytokine-induced death, ATP luminescence, 48 h; percent of positive-control rescue, neutral wells zero | AID 435005;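 active = Every replicate reaches about 75%, or at least half do and their mean reaches it too, limit read from the data; inconclusive = At least half of replicates reach the limit but their mean does not; inactive = Under half of replicates reach the limit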;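 note: 0% = cytokine-treated negative control wells and 100% = positive control rescue; higher means more ATP so stronger rescue from cytokine killing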
# CHOP inhibitor: inhibitors of CHOP induction in ER stress response; 3.8% of 220,000 active; inhibition, % at 10 µM; CHO-K1 CHOP-promoter luciferase, tunicamycin-induced, 15-18 h;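 active = compounds that reduced the stress-induced luciferase reporter signal by more than about 70% of percent inhibition, limit read from the data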;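 note: 0% = tunicamycin plus vehicle and 100% = wells without tunicamycin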
# CSC inhib: blocks cancer stem cells. AID 2717. cancer stem cell-like cells viability, luminescence. 1.1% of 300,000 active. inhibition, % at 7.5 µM; in the data active = inhibition above about 75%; inconclusive = no clear call, values can overlap the other calls; tested in HMLE shEcad cells
# CHOP inh conf: confirmation of CHOP induction inhibitors; shares compounds with CHOP inhibitor; CHO-CHOP promoter luciferase reporter, tunicamycin-induced, luminescence; inhibition, % at 10 µM; 45% of 2,100 active; AID 504437;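 active = mean of three repeat readings of reporter signal inhibition above a set limit, cut at about 70% in these data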;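 note: 0% = tunicamycin plus vehicle and 100% = wells lacking tunicamycin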
# Starred values were filed as active, the others as inactive; ? = inconclusive; . = no result shown; ! = not active in a repeat. A selection: hits, their analogues and other compounds. The true share with any hit is near 6.7%.
SMILES,T cruzi repl,GRIN3A LBD mod,PREPL inh,Beta apoptosis,CHOP inhibitor,CSC inhib,CHOP inh conf
Cc1ccc(C2c3c(-c4ccccc4O)n[nH]c3C(=O)N2Cc2ccncc2)cc1 (centres undefined),5.7,-0.2,2.0,19.6,.,48.9,.
COc1ccc(CN2CCSc3sccc3C2=O)cc1,-9.4,0.2,-4.0,-1.6,.,-7.6,.
O=C1CC(c2ccccc2)CC(O)=C1C=Nc1cccc(Cl)c1 (centres undefined),-16.0,-1.9,-0.6,-20.9,101.9*,-1.4,75.6*
Cc1n[nH]c(C)c1CCc1nc2c3ccccc3nc(SCC(=O)Nc3ccccc3F)n2n1,12.1,1.6,1.9,18.2,98.4*,1.8,-15.6
CCOP(=O)(OCC)C(NC(=O)c1cccs1)c1ccccc1 (centres undefined),5.0,2.9,7.9,-7.3,.,-0.4,.
NC(=S)N/N=C/c1coc2c(ccc3ccccc32)c1=O,-6.9,9.5,-5.6,-0.8,-3.9,-2.8,.
COc1cc2c3nnc(-c4ccc(F)cc4)c-3cn(Cc3ccc(F)cc3)c2cc1OC,1.2,-16.8,-15.2,-1.2,18.2,7.3,.
COc1ccc(/C=C(\C#N)C(=O)OCC(=O)Nc2ccc(C(C)(C)C)cc2)cc1,13.1,-4.3,0.0,-4.6,27.0,-4.9,.
COc1ccc(/C=C/C(=O)NC(=S)NNC(=O)Cc2cccs2)cc1,15.1,-16.6,-1.4,49.9,109.9*,39.5,44.6
Fc1cccc(/C=N/NC(=S)Nc2ccccc2Cl)c1,2.4,-0.1,3.1,.,103.9*,1.1,-32.9
Cn1c(=O)cc(SCC(=O)NCCC2=CCCCC2)c2ccc(Cl)cc21,10.3,-7.7,-0.4,-2.2,97.5*,-6.1,90.4*
Cc1ccccc1NS(=O)(=O)c1cccc2nsnc12,0.6,-3.5,-2.8,2.5,.,-16.0,.
COc1ccc(NC(=O)c2nc(S(=O)(=O)Cc3cccc(C)c3)ncc2Cl)c(OC)c1,-12.2,0.3,15.8,-1.7,.,27.8,.
CC(=O)Nc1ccc(NC2=C/C(=N/S(=O)(=O)c3cccs3)c3ccccc3C2=O)cc1,56.5*,-3.0,19.2,101.1*,107.3*,-11.0,-41.7
O=C(Cc1ccccc1)Nc1cccc(NC(=O)c2cccs2)c1,-6.5,-4.0,-2.7,7.4,40.0,.,.
CCOC(=O)c1ccc(N=c2ssnc2Cl)cc1,-19.7,8.1,.,.,97.9*,.,56.3
O=C(Nc1nccs1)c1cc2c(s1)CCCCC2,22.2,0.7,-27.3,-0.6,98.0*,2.1,78.5*
CC(C)(C)c1cc(NC(=O)Nc2ccc(Cl)cc2Cl)no1,10.2,8.0,4.6,.,96.2*,29.4,13.0
N#Cc1ccccc1OCC(=O)NCCNC(=O)COc1ccccc1C#N,-10.5,-1.2,-2.2,-3.1,.,-6.5,.
C=CCc1cccc(/C=N/NC(=O)CCC(=O)Nc2ccc(F)cc2)c1O,33.4,-7.2,-1.4,92.9*,102.5*,21.7,29.1
O=C(Cc1cccc(NC(=O)C2CCCN(C(=O)C3CCCCC3)C2)c1)Nc1cccc(C(=O)N2CCCCC2)c1 (centres undefined),.,0.9,.,.,.,.,.
CC(C)NC(=O)N(C)C[C@H]1Oc2ccc(NC(=O)Nc3ccccc3)cc2C(=O)N([C@@H](C)CO)C[C@@H]1C,.,-0.4,1.9,-0.4,.,-2.1,.
Cn1nc(-c2ccc(C(=O)Nc3ccc(F)cc3)cc2)c2ccccc2c1=O,1.3,-0.6,1.9,.,100.6*,-2.6,48.5
C#CCNC(=O)C1=C[C@H](c2ccc(C(F)(F)F)cc2)C[C@H](OCCCCO)O1,-7.5,-2.5,1.9,5.2,9.4,-12.0,.
COc1cccc(N2CCN(C(=O)c3cc4c(s3)CCCCC4)CC2)c1,.,1.8,17.8,-1.5,.,11.2,.
COc1cc(/C=C(/C#N)c2nc3ccccc3[nH]2)ccc1OCC(=O)Nc1ccccc1C(C)C,15.1,5.8,-0.3,61.8,107.5*,99.8*,116.3*
COC(=O)[C@H](Cc1c[nH]c2ccccc12)NC(=O)NCc1ccc(OC)c(OC)c1,-8.7,3.0,3.9,2.9,.,-5.2,.
CCOC(=O)c1c(CN2CCOCC2)n(-c2ccccc2)c2cc(Br)c(O)cc12,8.6,-9.3,29.9,.,98.7*,17.2,95.4*
CS(=O)(=O)c1nc(-c2ccco2)cc(C(F)(F)F)n1,54.9*,.,11.5,80.0*,111.3*,112.0*,122.2*
COc1ccc(-c2nc3ccc(N4CCCC4)cc3c(=O)[nH]2)cc1OC,4.3,-1.4,24.0,-2.8,103.0*,14.8,15.7

# High-throughput results (PubChem)
